Only some compounds are listed: those with a hit (about 3% of all), similar ones and a draw of the others.
sEH activator = activators of human soluble epoxide hydrolase | purified human sEH enzymatic activity, activator screen | activation, % at 2 µM | 91,000 compounds, 0.04% hits | AID 717; in the data active = activation above about 37%
Target sequence (P34913 whole entry, looked up): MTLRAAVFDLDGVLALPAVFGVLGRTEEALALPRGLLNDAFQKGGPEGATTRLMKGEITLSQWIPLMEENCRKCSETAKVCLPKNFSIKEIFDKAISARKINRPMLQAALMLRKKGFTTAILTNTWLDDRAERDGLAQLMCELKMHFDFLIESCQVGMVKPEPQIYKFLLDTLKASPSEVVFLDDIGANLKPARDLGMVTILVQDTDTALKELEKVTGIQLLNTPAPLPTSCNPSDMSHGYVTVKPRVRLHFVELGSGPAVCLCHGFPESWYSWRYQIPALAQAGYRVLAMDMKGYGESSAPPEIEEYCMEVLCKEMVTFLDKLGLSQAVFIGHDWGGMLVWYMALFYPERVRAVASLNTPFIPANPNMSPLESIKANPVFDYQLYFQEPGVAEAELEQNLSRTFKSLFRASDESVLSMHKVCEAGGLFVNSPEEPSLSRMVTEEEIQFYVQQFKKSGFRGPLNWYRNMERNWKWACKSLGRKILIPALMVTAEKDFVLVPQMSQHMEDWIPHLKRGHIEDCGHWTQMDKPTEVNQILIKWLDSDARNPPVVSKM
Yeast life ext = extends the lifespan of yeast. S. cerevisiae growth with nicotinamide, OD615; deaD strain in restrictive glucose medium. inhibition of the nicotinamide effect, % at 10 µM. 130,000 compounds, 0.68% hits;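 active = inhibition above a set limit, placed 3 SD over the median of all compounds, cut at about 26% in these data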;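 also: 0% = nicotinamide-treated wells and 100% = cells grown without nicotinamide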
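Assay system: DeaD-strain S. cerevisiae. Medium: CSMM-D glucose medium, restrictive. Reagent: nicotinamide, 1.5 mM, co-present with compound. Compound: 10 µM single point, 0.25% DMSO. Schedule: culture preincubation 4 h, compound exposure 48 h, both 30 °C. Detection: absorbance at 615 nm.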
BB579 growth dn = reduces growth of yeast BB579 in restrictive medium. S. cerevisiae BB579 growth, OD615, 48 h. inhibition, % at 10 µM. 140,000 compounds, 0.51% hits;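 active = inhibition above a set limit, 3 SD over the mean compound inhibition, cut at about 44% in these data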
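Test system: S. cerevisiae DeaD strain BB579 yeast; Medium: restrictive CSMM-D medium; Compound: one dose, 10 µM compound with 0.25% DMSO; Incubation: 4 h cell preincubation, 48 h compound exposure, 30 °C humidified; Signal: OD at 615 nm; Benchmarks: amphotericin B at 10 µg/mL as positive control.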
SDO1 yeast rescue = sdo1-depleted yeast growth rescue; S. cerevisiae sdo1-depleted JHY4D growth rescue, OD600 30 h; active compounds read high; pdr5 snq2 efflux-pump mutant strain; z-score at 10 µM; 140,000 compounds, 0.21% hits; AID 817;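 active = z-score above 3 at both the 24 hr and the 30 hr optical density reads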;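 also: z-score against mean and SD of all compound wells on the same plate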
Measles CPE = protection of cells from measles virus | Measles virus-infected cells, CPE protection, absorbance | protection (pct of control), % at 4 µM | 140,000 compounds, 1.5% hits; in the data active = protection mostly above about 24%, no sharp cut-off; inactive = mostly below about 26%
sEH inh = blocks human soluble epoxide hydrolase activity; P34913; recombinant human sEH enzymatic activity assay; inhibition, % at 2 µM; 91,000 compounds, 0.34% hits; in the data active = inhibition above about 80%
Active calls of the source: *; nt = no result shown.

SMILES	sEH activator	Yeast life ext	BB579 growth dn	SDO1 yeast rescue	Measles CPE	sEH inh
Cc1ccc(Cn2c(C(=O)O)cc3sccc32)cc1	nt	26*	-34	-0.71	7	nt
Cn1c(=O)n(C)c2cc(/C=N/NC(=O)c3ccc(Cl)cc3Cl)ccc21	-6	-12	-4	-0.14	28	6
CC(=O)N1CCC(N(CCN2CCOCC2)C(=S)Nc2c(C)cccc2C)CC1	nt	0	-2	1.5	2	nt
CC(NC(=O)c1ccco1)c1cccc2ccccc12 (stereo not drawn)	14	nt	-4	-0.77	7	-15
Cc1cc(C)n(C(=O)C(C)N2C(=O)c3ccccc3C2=O)n1 (stereo not drawn)	nt	-5	-27	-0.16	39*	nt
CC(NC(=O)CCN1C(=O)c2ccccc2C1=O)c1ccc2c(c1)CCCC2 (stereo not drawn)	nt	2	-10	-0.11	19	nt
COc1ccc(-c2cn3cccnc3n2)cc1F	nt	-9	-13	-0.03	29*	nt
COc1cccc(N=c2oc3ccc(OC)cc3cc2-c2nc3ccccc3[nH]2)c1	6	-20	-38	2.2	47*	-4
Cc1nc(Nc2ccc(Cl)c(Cl)c2)sc1C(=O)Nc1ccccc1	nt	0	79*	-1.5	10	nt
Cc1nn(-c2nc3ccccc3s2)c(C)c1Oc1ccccc1O	nt	-9	-13	-2.5	44*	nt
O=C(Nc1ccccc1)c1cc(S(=O)(=O)N2CCOCC2)cs1	-12	-8	-14	-0.75	18	14
O=C(ONc1ccc(N=NC(=O)c2ccccc2O)cc1)c1ccccc1	4	4	-16	-0.1	2	-2
NS(=O)(=O)c1cccnc1Nc1c(Cl)cccc1Cl	-16	3	-68	0.41	17	18
Nc1[nH]c(N=NC(=O)c2ccc(Cl)cc2)c2ccccc12	nt	-1	-34	-0.49	45*	nt
CN=C(Nc1cccc(OC)c1)SC1CC(=O)N(c2ccc(C(=O)O)cc2)C1=O (stereo not drawn)	nt	0	4	-1.3	2	nt
COc1cc(/C=N/NC(=O)c2ccncc2)ccc1OC(=O)c1ccc([N+](=O)[O-])cc1	-19	44*	-10	0.42	16	21
CCSC1=NSC2=NC(=O)/C(=C\c3coc4ccccc4c3=O)C(=N)N12	nt	38*	-16	0.29	11	nt
COc1ccc(C(=O)N2CCc3ccccc32)cc1	-4	nt	-11	-0.45	28*	3
CCC1SC2=NC(C)=C(C(=O)OCCOC)C(/C=C/c3ccccc3OC)N2C1=O (stereo not drawn)	-5	2	-53	-0.02	54*	5
O=C1CC(=O)N(c2ccccc2)N1c1ccccc1	nt	28*	-14	-0.13	24	nt
Cc1ccc(OCC(=O)N(Cc2ccccc2)C(C)C)c([N+](=O)[O-])n1	nt	-2	7	0.07	31	nt
O=C(Nc1ccc(Br)cc1)c1ccc(Br)c(S(=O)(=O)Nc2cccnc2)c1	nt	-3	-19	0.98	46*	nt
Cc1ccc(NC(=O)C2C(c3ccccc3)C=CC(c3ccccc3)C2C(=O)O)cc1 (stereo not drawn)	0	30*	-19	-0.26	27*	2
Cc1ccc(/C=C/C(=O)N2CCN(c3ncccn3)CC2)o1	nt	-7	-50	0.77	8	nt
CCN(CCNC(=O)C1CCN(Cc2nc(-c3cccc(Cl)c3)oc2C)CC1)c1ccccc1	-90	-14	-74	-0.39	nt	90*
SMILES	sEH activator	Yeast life ext	BB579 growth dn	SDO1 yeast rescue	Measles CPE	sEH inh
O=C(NCCCn1ccnc1)c1cc2ccccc2oc1=O	nt	7	-25	0.89	9	nt
CCCn1c(C)cs/c1=N\C(=S)Nc1ccccc1	nt	0	-29	1.3	44*	nt
CC(Sc1ccccc1)C(=O)Nc1ccccc1C(=O)N1CCOCC1 (stereo not drawn)	5	-11	6	0.19	9	-3
COc1c2c(nc3ccccc13)OC(C(C)(O)COC(C)=O)C2 (stereo not drawn)	8	-7	-21	0.3	32*	-7
O=C(Nc1cccc2c1CCCC2)c1ccncc1	2	nt	-44	-0.51	8	0
OCCCc1nc2n(n1)C(c1cccs1)C=C(c1ccccc1)N2 (stereo not drawn)	-5	-10	-20	-0.2	64*	2
O=C(c1cnn2c(C(F)F)cc(C3CC3)nc12)N1CCc2ccccc2C1	0	-4	-4	-0.51	5	-4
COc1cccc(NC(=O)C(NCC(C)(C)CN(C)C)c2ccccc2)c1 (stereo not drawn)	13	-9	-26	-0.06	46*	-11
CCOC(=O)C(C(=O)OCC)C(Nc1cccc(Br)c1)c1ccccc1 (stereo not drawn)	10	29	1	-0.78	31*	-10
CC1(C)Oc2nc3ccccc3n2/C1=C\C#N	4	nt	-6	1.3	26	1
CN(O)/C=c1/ccc2c(n1)C(=O)C=CC=2	nt	-11	97*	0.06	9	nt
O=S(=O)(/N=C(/Nc1ccccc1)C(F)(F)F)c1ccccc1	nt	7	-3	0.32	12	nt
CC(C)OCC(O)CCc1n[nH]c(=S)n1-c1ccccc1 (stereo not drawn)	nt	-3	-6	0.73	32	nt
CCN(CC)CCCN1C(=O)c2oc3ccccc3c(=O)c2C1c1cc(OC)ccc1OC (stereo not drawn)	-11	-15	-8	-0.27	13	13
CCOc1ccc(/C=C/C(=O)NCc2ccccc2)cc1	nt	-5	-22	-0.05	3	nt
C=CCn1c(C)cc(C(=O)COC(=O)CNC(=O)c2ccccc2)c1C	nt	-3	-30	0.81	26*	nt
Cc1ccc(OCCCN(C)C)c(Br)c1	4	-8	10	-0.44	24	-4
CC(=O)Nc1ccc(S(=O)(=O)N2CCCCC2c2cccnc2)cc1 (stereo not drawn)	nt	-9	-54	-0.3	29*	nt
COc1ccc(N(C(=O)C(C)C)S(=O)(=O)c2ccc3c(c2)n(C)c(=O)n3C)cc1	4	1	-36	-0.01	8	-1
O=C(Nc1ccc2c(c1)nc1n2CCN(Cc2ccccc2)C1)NC1CCCCC1	-91	-12	-28	0.14	17	91*
CON(C)c1nc(OCC#N)nc(N(C)C)n1	nt	1	-25	1.6	19	nt
CC(=O)c1ccc2c(c1)C1C=CCC1C(c1ccc(S(=O)(=O)N3CCOCC3)cc1)N2 (stereo not drawn)	nt	-3	-9	-0.53	90*	nt
Cc1ccc(O)c(C(=O)c2cnc3c(c2)c(C)nn3-c2ccccc2)c1	nt	-7	-14	-1.1	14	nt
CC(C)Cn1cnc2c(c1=O)c1nc3ccccc3nc1n2Cc1ccc2c(c1)OCO2	nt	-15	-12	-0.92	58*	nt
Cc1cc(C(=O)CSc2nnnn2C)c(C)n1CCc1ccc(Cl)cc1	-2	-5	-22	0.09	20	5
CSc1nc(Cl)cc(N(CCO)CCO)n1	-4	-12	-39	0.03	8	4
CC(C)=CC(=O)Nc1nnc(-c2ccccc2)s1	0	-19	-38	0.77	1	0

Screening data (PubChem)
